Experimental findings from ChEMBL document CHEMBL4425094, “Novel Benzo[a]quinolizidine Analogs Induce Cancer Cell Death through Paraptosis and Apoptosis” (J Med Chem, 2016) are described below.

By IC50 is commonly meant the point on the concentration scale where inhibition reaches its midpoint.

Structures are written as SMILES. Activity calls are given as the source filed them. The calls are words filed in the database; no cut-off is given here.

One series deals with MDA-MB-231. Kind of series: Cytotoxicity against human MDA-MB-231 cells assessed as cell growth inhibition after 24 hrs by MTT assay. Type of series: functional, cell-based. As to conditions: MDA-MB-231, 24 h. In outline: (§1)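 Cells seeded 24 h in RPMI 1640 + 10% FBS. RWPE-1 was kept in K-SFM with bovine pituitary extract and EGF. Cells then exposed to compounds for 24 h at 37 °C, 5% CO2, with DMSO vehicle and docetaxel as positive control. MTT added for 4 h, absorbance read at 570 nm. Triplicate runs, IC50 reported as mean of three experiments.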
On the technique in general: Tetrazolium dyes change colour on reduction, which living cells bring about.

Series [1] deals with PC-3. Description: Cytotoxicity against human PC3 cells assessed as cell growth inhibition after 24 hrs by MTT assay. Type of series: functional, cell-based. The conditions noted are these: PC-3, 24 h. In outline:
as §1

The subject of series [2] is PC-3. Kind of series: Induction of morphological changes in human PC3 cells assessed as formation of massive cytoplasmic vacuoles at 1 uM after 12 hrs by confocal microscopic analysis. Type of series: functional, cell-based.
In series [3] the test system is PC-3. Kind of series: Induction of cell cycle arrest in human PC3 cells assessed as accumulation in G2 phase at 0.5 uM after 24 hrs by […]propidium iodide based flow cytometric analysis (reference value: 16.3 to 25 %). Type of series: functional. For orientation: Flow cytometry measures light scatter and fluorescence of single cells or particles in a stream.

Series [4] has as its system PC-3. Description: Induction of cell cycle arrest in human PC3 cells assessed as accumulation in G2 phase at 1 uM after 24 hrs by […]propidium iodide based flow cytometric analysis (reference value: 16.3 to 25 %). Type of series: functional.
For series [5], the system named is PC-3. Description: Induction of apoptosis in human in human PC3 cells assessed as reduction in cell viability in presence of pan-caspase inhibitor Z-VAD-fmk by MTT assay. In kind it is functional, cell-based. In outline: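 PC3 cells pretreated with Z-VAD-fmk (10 μM) or Ac-DEVD-CHO (50 μM) before compound exposure. Viability read by MTT at 570 nm. Significance tested against control by Student's t test.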

The subject of series [6] is PC-3. Description: Induction of cytoplasmic vacuolation in human PC3 cells assessed as increase in size and number of vacuoles at 1 uM by phase-contrast microscopic analysis. In kind it is functional, cell-based. The conditions noted are these: TDE = time-dependent effect. In outline: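 PC3 cells in RPMI 1640 with 10% FBS at 37 °C, 5% CO2, treated with 1 μM agent for 0−24 h; DMSO vehicle control. Vacuole appearance, size and number followed over time by phase-contrast microscopy at constant magnification.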

Series [7] deals with T1, Eukaryotic translation initiation factor 2-alpha kinase 3 (Homo sapiens) (UniProt Q9NZJ5).
T1 sequence (whole entry): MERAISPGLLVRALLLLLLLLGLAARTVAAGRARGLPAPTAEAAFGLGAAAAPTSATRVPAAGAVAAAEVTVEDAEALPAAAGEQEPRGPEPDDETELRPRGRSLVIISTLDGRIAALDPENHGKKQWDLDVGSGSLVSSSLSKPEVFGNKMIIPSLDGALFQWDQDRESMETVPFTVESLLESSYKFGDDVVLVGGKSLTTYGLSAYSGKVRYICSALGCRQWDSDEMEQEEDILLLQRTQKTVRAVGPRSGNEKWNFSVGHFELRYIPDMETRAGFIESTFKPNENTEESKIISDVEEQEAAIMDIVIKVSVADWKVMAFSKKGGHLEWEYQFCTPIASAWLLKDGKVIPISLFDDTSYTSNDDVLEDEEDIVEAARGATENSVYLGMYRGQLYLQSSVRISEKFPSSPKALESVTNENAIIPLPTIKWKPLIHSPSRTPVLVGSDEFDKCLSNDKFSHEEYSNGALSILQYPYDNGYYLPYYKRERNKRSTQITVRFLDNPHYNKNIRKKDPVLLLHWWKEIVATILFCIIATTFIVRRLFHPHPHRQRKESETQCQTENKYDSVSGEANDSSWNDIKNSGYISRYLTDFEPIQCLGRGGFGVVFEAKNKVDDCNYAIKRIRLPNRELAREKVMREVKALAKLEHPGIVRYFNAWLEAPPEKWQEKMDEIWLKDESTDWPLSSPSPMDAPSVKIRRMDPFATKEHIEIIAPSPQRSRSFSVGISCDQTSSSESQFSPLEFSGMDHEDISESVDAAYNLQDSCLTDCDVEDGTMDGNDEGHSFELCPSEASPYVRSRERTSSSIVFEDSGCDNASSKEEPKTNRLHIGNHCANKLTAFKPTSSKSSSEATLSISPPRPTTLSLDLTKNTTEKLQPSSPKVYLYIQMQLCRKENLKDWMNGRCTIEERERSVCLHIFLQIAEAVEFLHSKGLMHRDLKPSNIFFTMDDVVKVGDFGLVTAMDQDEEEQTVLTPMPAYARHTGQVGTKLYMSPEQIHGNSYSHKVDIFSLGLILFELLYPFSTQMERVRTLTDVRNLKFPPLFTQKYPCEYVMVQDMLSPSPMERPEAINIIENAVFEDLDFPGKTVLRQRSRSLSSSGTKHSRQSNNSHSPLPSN
Kind of series: Activation of PERK phosphorylation in human PC3 cells assessed as eIF2alpha phosphorylation after 24 hrs by Western blot analysis. In kind it is cell-based. In outline: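 PC3 cells in RPMI 1640 with 10% FBS, treated with compound for timed intervals. DMSO vehicle control. Lysis in RIPA buffer, 40 μg protein per lane on SDS-PAGE, transfer to nitrocellulose. Primary antibodies overnight at 4 °C, HRP-secondary 45 min, ECL detection. GAPDH or β-actin used as loading control.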
(A western blot detects proteins with antibodies after separation by electrophoresis.)

In series [8] the test system is PC-3. Description: Growth inhibition of human PC3 cells at IC30 in presence of […] by MTT assay. In kind it is functional.
For series [9], the system named is PC-3. Description: Induction of autophagy in human PC3 cells assessed as upregulation of LC3 expression after 24 hrs by Western blot analysis. In kind it is functional, cell-based. In outline: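 PC3 cells in RPMI 1640 with 10% FBS, treated at 50−70% confluence for a time course up to 24 h; DMSO vehicle control. Lysed in RIPA buffer; 40 μg protein run on SDS-PAGE, transferred to nitrocellulose, primary antibody overnight at 4 °C, HRP secondary 45 min, ECL detection. GAPDH or β-actin loading control.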

For a further series, the system named is PC-3M. Kind of series: Antitumor activity against human PC3M-lluc-C6 cells xenografted in athymic Balb/c mouse assessed as decrease in tumor burden by measuring photon intensity at 15 mg/kg, ip measured on day 9 by bioluminescence method (reference value: 6.501 x 10^9 photons/s/cm2). Type of series: functional.
Series [10] deals with PC-3. Description: Growth inhibition of human PC3 cells at IC30 in presence of bortezomib by MTT assay. In kind it is functional, cell-based. In outline:
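PC3 cells incubated with increasing concentrations of compound combined with a second agent (bortezomib or partner compound). Viability determined, combination index calculated: CI < 1 synergism, = 1 additive, > 1 antagonism.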

A short description of series [11]: Toxicity in athymic Balb/c mouse assessed as induction of mortality at 15 mg/kg, ip administered every 2 days for 18 days. In kind it is organism-based. As to conditions: in vivo. In outline: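 Male athymic BALB/c-nu mice, 6 weeks old, bearing subcutaneous PC3M-luc-C6 xenografts (5 × 10^6 cells, right anterior flank) were grouped (n = 5) once tumours reached about 0.1 cm3. They received a 15 mg/kg suspension intraperitoneally every 2 days for 18 days, alongside placebo and docetaxel (15 mg/kg) groups. Body weight and deaths were recorded.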

Series [12] concerns PC-3. Kind of series: Induction of apoptosis in human in human PC3 cells assessed as reduction in cell viability in presence of caspase inhibitor by MTT assay.

On to `Cc1cc(C)cc(COc2cc3c(cc2OCc2cc(C)cc(C)c2)[C@@H]2C[C@H](O)C[C@@H](C)N2CC3)c1` (racemic), for which the IC50 in the series with MDA-MB-231 was 820 nM; in the series with PC-3 [1] it was 660 nM. Moreover, the result (in the series on PC-3 [2]; in [7]; in the series with PC-3 [9]) was Active. The Activity in the series with PC-3 [3] was 13.7 - 14.9%; in the series with PC-3 [4] it was 11.9 - 14.5%; with PC-3 [6], “Tde”; with PC-3M, 2.45 ×10⁹ /s/cm2; in series [11], “Non-Toxic”. In addition, the result in the series on PC-3 [5] and in the series on PC-3 [12] was inactive. In addition, the “growth inhibition (GI)” value with PC-3 [8] came out at 54%. In the series on PC-3 [10], the “growth inhibition (GI)” value was “Active”.
